Laboratory results from ChEMBL document CHEMBL4706553, “Discovery of potent small molecule PROTACs targeting mutant EGFR” (Eur J Med Chem, 2020).
Calls of active or inactive are those of the source. No cut-off for these calls is given here.

Key:
NCI-H1975 [1] = assay: Induction of apoptosis in human NCI-H1975 cells at 333 to 1000 nM measured after 48 hrs by AnnexinV-FITC/propidium iodide staining based flow cytometry analysis; format: functional, cell-based; conditions: dose 333-1000 nM
Summary of the method: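 To measure apoptosis, cells were seeded at 0.5–1 × 10⁶ per well, grown 24 h, then treated for 48 h. Collected cells were stained with an Annexin V-FITC apoptosis detection kit following its instructions, and apoptosis rate was read by flow cytometry. n = 2.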

NCI-H1975 [2] = assay: Inhibition of colony formation in human NCI-H1975 cells at 100 nM incubated for 15 days by crystal violet staining based analysis; format: functional, cell-based; conditions: time 15.0 day
Summary of the method: (§1)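 Colony formation: 200 cells per well were seeded and incubated 24 h, then kept with compound for 15 days. After three PBS washes, cells were fixed in cold 75% ethanol and stained with 0.1% crystal violet in water for 1 h. Colonies were counted.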

HCC827 = assay: Inhibition of colony formation in human HCC827 cells at 1 nM incubated for 15 days by crystal violet staining based analysis; format: functional, cell-based; conditions: time 15.0 day; summary of the method: as §1
[3] = test system: von Hippel-Lindau disease tumor suppressor/Epidermal growth factor receptor (Homo sapiens), P00533+P40337 [UNDEFINED MUTATION]; assay: Protac activity at VHL/EGFR del19 mutant in human HCC827 cells assessed as induction of EGFR degradation at 0.033 uM pretreated with autophagy inhibitor, chloroquine for 2 hrs followed by incubation with compound for 24 hrs by Western blot analysis; format: cell-based
von Hippel-Lindau disease tumor suppressor/Epidermal growth factor receptor (Homo sapiens), P00533+P40337 [UNDEFINED MUTATION], sequence (P00533 whole entry, looked up, stated change not applied): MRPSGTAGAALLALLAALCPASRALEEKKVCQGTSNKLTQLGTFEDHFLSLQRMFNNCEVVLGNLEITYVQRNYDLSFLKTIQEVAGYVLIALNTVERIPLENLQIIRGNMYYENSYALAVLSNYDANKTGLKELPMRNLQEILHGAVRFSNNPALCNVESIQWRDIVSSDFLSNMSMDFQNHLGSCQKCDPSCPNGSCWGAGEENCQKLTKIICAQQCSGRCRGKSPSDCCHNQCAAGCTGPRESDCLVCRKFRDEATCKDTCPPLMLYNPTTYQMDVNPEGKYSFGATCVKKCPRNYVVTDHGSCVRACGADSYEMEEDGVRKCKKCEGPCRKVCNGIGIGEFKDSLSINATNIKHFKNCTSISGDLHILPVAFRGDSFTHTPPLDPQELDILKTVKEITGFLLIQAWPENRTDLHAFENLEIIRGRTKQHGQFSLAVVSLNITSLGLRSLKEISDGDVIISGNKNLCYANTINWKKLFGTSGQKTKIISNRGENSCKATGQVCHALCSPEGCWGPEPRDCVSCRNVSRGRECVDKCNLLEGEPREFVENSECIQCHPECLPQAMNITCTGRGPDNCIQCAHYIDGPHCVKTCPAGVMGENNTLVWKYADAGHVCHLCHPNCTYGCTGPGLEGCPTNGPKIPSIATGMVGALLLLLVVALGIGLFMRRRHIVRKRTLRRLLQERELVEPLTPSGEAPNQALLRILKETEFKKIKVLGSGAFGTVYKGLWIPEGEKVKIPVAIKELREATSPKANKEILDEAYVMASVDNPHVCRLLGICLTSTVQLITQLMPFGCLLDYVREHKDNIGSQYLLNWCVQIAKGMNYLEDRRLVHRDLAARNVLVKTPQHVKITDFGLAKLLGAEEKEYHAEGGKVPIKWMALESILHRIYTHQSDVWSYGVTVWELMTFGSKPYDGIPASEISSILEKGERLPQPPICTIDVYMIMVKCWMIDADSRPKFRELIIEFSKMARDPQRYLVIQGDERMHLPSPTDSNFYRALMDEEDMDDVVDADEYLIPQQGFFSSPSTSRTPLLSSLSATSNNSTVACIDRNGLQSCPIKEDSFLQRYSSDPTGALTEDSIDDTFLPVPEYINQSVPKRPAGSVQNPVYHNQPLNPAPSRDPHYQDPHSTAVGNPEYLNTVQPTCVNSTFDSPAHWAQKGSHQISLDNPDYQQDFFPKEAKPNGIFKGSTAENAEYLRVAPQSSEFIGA
von Hippel-Lindau disease tumor suppressor/Epidermal growth factor receptor (Homo sapiens), P00533+P40337 [UNDEFINED MUTATION], sequence (P40337 whole entry, looked up, stated change not applied): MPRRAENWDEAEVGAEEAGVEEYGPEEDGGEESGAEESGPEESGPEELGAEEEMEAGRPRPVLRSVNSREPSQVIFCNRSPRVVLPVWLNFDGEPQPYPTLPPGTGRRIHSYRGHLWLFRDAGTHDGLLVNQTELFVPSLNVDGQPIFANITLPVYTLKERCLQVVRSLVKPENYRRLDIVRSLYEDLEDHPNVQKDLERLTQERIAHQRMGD

[4] = test system: von Hippel-Lindau disease tumor suppressor/Epidermal growth factor receptor (Homo sapiens), P00533+P40337 [UNDEFINED MUTATION]; assay: Protac activity at VHL/EGFR del19 mutant in human HCC827 cells assessed as induction of EGFR degradation at 33 nM incubated for 24 hrs measured following drug wash-out for 48 hrs by Western blot analysis; format: cell-based
Summary of the method: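 HCC827 cells (RPMI-1640, 10% heat-inactivated FBS, 1% sodium pyruvate, 1% glutamine, 37 °C, 5% CO₂) treated at 33 nM for 24 h. Medium then replaced with compound-free medium, and protein harvested at the stated times. EGFR read by Western blot; n = 2.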

SMILES: Cc1ncsc1-c1ccc(CNC(=O)[C@@H]2C[C@@H](O)CN2C(=O)[C@@H](NC(=O)CCCCCCN2CCN(c3ccc(Nc4ncc5nc(Nc6ccccc6)n(C6CCCC6)c5n4)cc3)CC2)C(C)(C)C)cc1
- Activity (NCI-H1975 [1]): inactive
- inhibition (NCI-H1975 [2]): Active
- inhibition (HCC827): Active
- Activity [3]: inactive
- Activity [4]: inactive
